# Activity calls are given as the source filed them. The calls are words filed in the database; no cut-off is given here.
# Experiments:
# Staphylococcus aureus = experiment: Antibacterial activity against methicilin-resistant Staphylococcus aureus C1923 assessed as inhibition of bacterial growth incubated for 24 to 48 hrs by microdilution broth method; format: functional, organism-based; settings: time 24-48 hrs
# Procedure, shortened: (§1)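 Clinical isolates, stored at −70 °C, were passaged twice on Mueller-Hinton agar. Broth microdilution in Mueller-Hinton broth, pH 7.4, with twofold serial dilutions. DMSO was at most 1% final. Inoculum 1.5 × 10⁸ CFU/mL suspension. MIC is 95% growth inhibition, read after 24 and 48 h at 36 °C.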
# [1] = system: Mycobacterium tuberculosis; experiment: Antitubercular activity against Mycobacterium tuberculosis CNCTC My 331/88 (H37Rv) assessed as inhibition of bacterial growth measured after 14 days of incubation by Sulas semisynthetic medium based assay; format: functional; settings: 336 h, time 14 day
# Procedure, shortened: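 Micromethod MIC in Sula's semisynthetic medium. MIC is the lowest concentration inhibiting >99% of the mycobacterial population. Isoniazid was the standard drug.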
# [2] = system: Mycobacterium tuberculosis; experiment: Antimycobacterial activity against XDR clinical isolate Mycobacterium tuberculosis 8666/2010 assessed as inhibition of mycobacterial growth measured after 14 to 21 days of incubation by Sulas semisynthetic medium based assay; format: functional; settings: time 14-21 day
# Procedure, shortened: (§2)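 Clinical MDR/XDR M. tuberculosis isolates were tested by the Sula's semisynthetic medium micromethod. Compounds in DMSO at 1000 to 0.5 μmol/L, in twofold-type steps. Incubation at 37 °C, read at 14 and 21 days. MIC99 is the lowest concentration inhibiting >99% of growth. Drug resistance or susceptibility of each isolate is to amikacin, clofazimine, gentamicin, ofloxacin, streptomycin and the others listed.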
# Mycobacterium kansasii [3] = experiment: Antitubercular activity against Mycobacterium kansasii CNCTC My 235/80 assessed as inhibition of bacterial growth measured after 7 days of incubation by Sulas semisynthetic medium based assay; format: functional; settings: CNCTC My 235/80, 168 h, time 7 day
# Procedure, shortened: (§3)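 Micromethod in Sula's semisynthetic medium. MIC is the lowest concentration inhibiting >99% of the mycobacterial population. Isoniazid was the standard.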
# HepG2 [4] = experiment: Cytotoxicity against human HepG2 cells incubated for 24 hrs by MTT assay; format: functional, cell-based; settings: HepG2, 24 h
# Procedure, shortened: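 HepG2 cells in DMEM with 10% FBS, seeded at 15 × 10³ cells/well and attached overnight. Exposed for 24 h to serial dilutions prepared from DMSO stocks, final DMSO ≤1%. Then given fresh medium with 0.5 mg/mL MTT for 1 h at 37 °C. Formazan dissolved in DMSO and read at 570 nm. IC50 from 4-parameter nonlinear regression; three independent experiments in triplicate, mean ± SD.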
# Mycobacterium avium [5] = experiment: Antitubercular activity against Mycobacterium avium CNCTC My 330/88 assessed as inhibition of bacterial growth measured after 14 days of incubation by Sulas semisynthetic medium based assay; format: functional; settings: CNCTC My 330/88, 336 h, time 14 day
# Procedure, shortened: (§4)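 M. avium was tested by the micromethod in Sula's semisynthetic medium. Compounds in DMSO at 1000 to 0.5 μmol/L. Incubation at 37 °C, read at 14 and 21 days. MIC is the lowest concentration giving >99% growth inhibition.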
# [6] = system: Mycobacterium tuberculosis; experiment: Antimycobacterial activity against MDR clinical isolate Mycobacterium tuberculosis 234/2005 assessed as inhibition of mycobacterial growth measured after 14 to 21 days of incubation by Sulas semisynthetic medium based assay; format: functional; settings: time 14-21 day; procedure, shortened: as §2
# [7] = Stability in human plasma assessed as compound remaining at 1 uM incubated for 15 to 120 mins by LC-MS analysis; format: ADME, cell-free; settings: time 15-120 min, read-out: Stability
# Procedure, shortened: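 Stopped with acetonitrile containing internal standard and centrifuged at 12,000 rpm for 5 min at 4 °C. Supernatant analysed by LC-MS in positive mode. % remaining taken from compound/IS peak-area ratios at 120 versus 0 min.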
# [8] = Selectivity index, ratio of IC50 for cytotoxicity against human HepG2 cells by MTT assay to MIC99 for antitubercular activity against Mycobacterium tuberculosis CNCTC My 331/88 (H37Rv) assessed as inhibition of bacterial growth measured after 14 days of incubation; format: functional; settings: time 14 day
# Procedure, shortened: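 HepG2 cells, 15 × 10³/well, were attached overnight and exposed 24 h to serial dilutions (DMSO ≤1%). Read by MTT at 0.5 mg/mL for 1 h and 570 nm. IC50 from 4-parameter regression, three independent experiments in triplicate. SI is HepG2 IC50 divided by H37Rv MIC99.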
# Mycobacterium avium [9] = experiment: Antitubercular activity against Mycobacterium avium CNCTC My 330/88 assessed as inhibition of bacterial growth measured after 21 days of incubation by Sulas semisynthetic medium based assay; format: functional; settings: CNCTC My 330/88, 504 h, time 21 day; procedure, shortened: as §4
# Mycobacterium kansasii [10] = experiment: Antitubercular activity against Mycobacterium kansasii CNCTC My 235/80 assessed as inhibition of bacterial growth measured after 14 days of incubation by Sulas semisynthetic medium based assay; format: functional; settings: CNCTC My 235/80, 336 h, time 14 day; procedure, shortened: as §3
# Pseudomonas aeruginosa = experiment: Antibacterial activity against multidrug-resistant Pseudomonas aeruginosa A1245 assessed as inhibition of bacterial growth incubated for 24 to 48 hrs by microdilution broth method; format: functional, organism-based; settings: time 24-48 hrs; procedure, shortened: as §1
# [11] = system: Mycobacterium tuberculosis; experiment: Antimycobacterial activity against MDR clinical isolate Mycobacterium tuberculosis PRAHA 4 assessed as inhibition of mycobacterial growth measured after 14 to 21 days of incubation by Sulas semisynthetic medium based assay; format: functional; settings: time 14-21 day; procedure, shortened: as §2
# [12] = system: Mycobacterium tuberculosis; experiment: Antimycobacterial activity against XDR clinical isolate Mycobacterium tuberculosis 7357/1998 assessed as inhibition of mycobacterial growth measured after 14 to 21 days of incubation by Sulas semisynthetic medium based assay; format: functional; settings: time 14-21 day; procedure, shortened: as §2
# [13] = system: Mycobacterium tuberculosis; experiment: Antimycobacterial activity against XDR clinical isolate Mycobacterium tuberculosis PRAHA 4 assessed as inhibition of mycobacterial growth measured after 14 to 21 days of incubation by Sulas semisynthetic medium based assay; format: functional; settings: time 14-21 day; procedure, shortened: as §2
# [14] = Aqueous solubility of compound incubated for 20 mins by UV-Visible spectrophotometric analysis; format: physicochemical; settings: buffer
# Procedure, shortened: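 Solubility in ultrapure water containing 5% DMSO. Absorbance taken at each compound's λmax and compared with a six-point calibration made by serial dilution of a 50 μM standard, fitted by linear regression. Over-saturated solutions were sonicated at 37 °C for 10 min and centrifuged at 8000 RPM for 10 min. Supernatant absorbance was read, after dilution with 5% DMSO/water if above the calibration range.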
# H9c2 = experiment: Cytotoxicity against rat H9c2 cells assessed as cell viability at 50 uM incubated for 72 hrs by MTT spectrophotometric analysis relative to control; format: functional; settings: read-out: Activity
# Procedure, shortened: (§5)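 HepG2 or rat H9c2 cells in DMEM with FBS, seeded at 10,000 cells/well. Treated 24 h later for 72 h, with 0.1% DMSO vehicle and 1% Triton X-100 as controls. MTT added (3 mg/mL solution) for 2 h at 37 °C, then cells lysed in isopropanol/0.1 M HCl/5% Triton X-100. Read at 570 nm minus 690 nm. Viability expressed as % of vehicle; IC50 derived where reached. At least four independent experiments.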
# HepG2 [15] = experiment: Cytotoxicity against human HepG2 cells assessed as cell viability incubated for 72 hrs by MTT spectrophotometric analysis; format: functional, cell-based; settings: HepG2, 72 h; procedure, shortened: as §5
# HepG2 [16] = experiment: Cytotoxicity against human HepG2 cells assessed as cell viability at 50 uM incubated for 72 hrs by MTT spectrophotometric analysis relative to control; format: functional; settings: read-out: Activity; procedure, shortened: as §5
Compound,Activity (Staphylococcus aureus),MIC99 [1] [µM],MIC99 [2] [µM],MIC99 (Mycobacterium kansasii [3]) [µM],IC50 (HepG2 [4]) [µM],MIC99 (Mycobacterium avium [5]) [µM],MIC99 [6] [µM],remaining at 1 µM [7] [%],Selectivity Index [8],MIC99 (Mycobacterium avium [9]) [µM],MIC99 (Mycobacterium kansasii [10]) [µM],Activity (Pseudomonas aeruginosa),MIC99 [11] [µM],MIC99 [12] [µM],MIC99 [13] [µM],solubility at 20 min [14] [µM],viability at 50 µM (H9c2) [%],IC50 (HepG2 [15]) [µM],viability at 50 µM (HepG2 [16]) [%]
c1ccc2cc(Cn3cnc4nc(N5CCOCC5)nc(NC5CCC5)c43)ccc2c1,Active,2,8,8,33,250,4,97.5,16.5,500,8,inactive,4,8,8,159,–,–,–
c1ccc(CNc2nc(N3CCOCC3)nc3ncn(Cc4ccc5ccccc5c4)c23)cc1,inactive,2,4,4,33.8,64,2,99.2,16.9,64,4,inactive,4,4,4,58.9,–,–,–
O=c1[nH]c(N2CCOCC2)nc2ncn(Cc3ccc4ccccc4c3)c12,inactive,4,64,32,> 125,> 500,16,96.6,31.25,> 500,64,inactive,16,64,32,46.9,86,59,60.5
Nc1nc(N2CCOCC2)nc2ncn(Cc3ccc4ccccc4c3)c12,inactive,1,4,–,> 125,> 500,–,103,>125,> 500,16,inactive,–,–,–,97.7,91.7,> 50,77
CCNc1nc(N2CCOCC2)nc2ncn(Cc3ccc4ccccc4c3)c12,inactive,1,2,4,63.9,250,–,95.5,63.88,250,8,inactive,–,–,–,150,88,> 50,66.9
O=c1[nH]c(N2CCSCC2)nc2ncn(Cc3ccc4ccccc4c3)c12,inactive,2,8,32,> 32,> 500,16,98.2,16,> 500,64,inactive,8,16,16,9.3,97.1,> 50,72.9
CCOc1nc(N2CCOCC2)nc2ncn(Cc3ccc4ccccc4c3)c12,inactive,1,2,8,43.5,> 500,–,99.6,43.45,> 500,16,inactive,–,–,–,81.3,94.8,33.1,23.5
O=c1[nH]c(N2CCCCC2)nc2ncn(Cc3ccc4ccccc4c3)c12,inactive,2,8,> 500,87.2,> 500,16,96.7,43.6,> 500,> 500,inactive,8,16,16,8.4,79.4,54.8,42.2
COc1nc(N2CCOCC2)nc2ncn(Cc3ccc4ccccc4c3)c12,inactive,2,8,16,64.3,250,16,–,32,500,32,inactive,8,16,16,–,92.6,> 50,66.4
